# Laboratory results from ChEMBL document CHEMBL1134470, “Synthesis, photophysical properties, tumor uptake, and preliminary in vivo photosensitizing efficacy of a homologous series of 3-(1'-alkyloxy)ethyl-3-devinylpurpurin-18-N-alkylimides with variable lipophilicity” (J Med Chem, 2001).
# Tests used:
# [1] = Partition coefficient (logP); type: physicochemical; conditions: octanol/water
# Mus musculus [2] = test: Skin uptake in C3H mice bearing RIF tumors, determined by in vivo reflectance spectroscopy following 5.0 umol/kg administration.; type: functional
# How it was run: (§1)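 Photosensitizer given iv at 5.0 µmol/kg to C3H mice bearing RIF tumors, anesthetized with ketamine xylazine ip. Scattered-light spectrum from tissue was recorded before and after injection. The in vivo drug absorption was taken as the ratio of post- to pre-injection spectra. Tumor and skin were compared at 24 h postinjection.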
# [3] = Tumor and skin uptake ratio of the compound; type: functional
# How it was run: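 C3H mice bearing RIF tumors, anesthetized with ketamine xylazine ip; photosensitizer given iv at 5.0 µmol/kg. Uptake measured by in vivo reflectance spectroscopy: light scattered by tissue recorded before and after injection, and drug absorption taken as the postinjection/preinjection spectral ratio. Tumor versus skin uptake compared at 24 h postinjection.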
# Mus musculus [4] = test: Tumor uptake in C3H mice bearing RIF tumors, determined by in vivo reflectance spectroscopy following 5.0 umol/kg administration.; type: functional; how it was run: as §1
SMILES,logP [1],logP ([1]; read-out: logP),Skin uptake (Mus musculus [2]),Ratio [3],Tumor uptake (Mus musculus [4])
CCCCCCCCCCCCN1C(=O)c2c3nc(cc4nc(cc5[nH]c(cc6[nH]c2c(c6C)C1=O)c(CC)c5C)C(C(C)OCCCCCC)=C4C)[C@@H](C)[C@@H]3CCC(=O)OC (stereo not given in full),,,2 µM,2.39,4.77 µM
CCCCCCCOC(C)C1=C(C)c2cc3nc(c4c5[nH]c(cc6[nH]c(cc1n2)c(C)c6CC)c(C)c5C(=O)N(CCCCCC)C4=O)[C@@H](CCC(=O)OC)[C@@H]3C (stereo not given in full),,,2.6 µM,3.15,8.2 µM
CCCCCCCCCCN1C(=O)c2c3nc(cc4nc(cc5[nH]c(cc6[nH]c2c(c6C)C1=O)c(CC)c5C)C(C(C)OCCCCCC)=C4C)[C@@H](C)[C@@H]3CCC(=O)OC (stereo not given in full),,,1.8 µM,2.88,5.18 µM
CCCCCCCCCCOC(C)C1=C(C)c2cc3nc(c4c5[nH]c(cc6[nH]c(cc1n2)c(C)c6CC)c(C)c5C(=O)N(CCCCCCCCCC)C4=O)[C@@H](CCC(=O)OC)[C@@H]3C (stereo not given in full),,,1.73 µM,3.21,5.56 µM
CCCCCCCCCCOC(C)C1=C(C)c2cc3nc(c4c5[nH]c(cc6[nH]c(cc1n2)c(C)c6CC)c(C)c5C(=O)N(CCC)C4=O)[C@@H](CCC(=O)OC)[C@@H]3C (stereo not given in full),10.68,,4.28 µM,2.4,10.26 µM
CCCCCCCCCCCCOC(C)C1=C(C)c2cc3nc(c4c5[nH]c(cc6[nH]c(cc1n2)c(C)c6CC)c(C)c5C(=O)N(CCCCCC)C4=O)[C@@H](CCC(=O)OC)[C@@H]3C (stereo not given in full),,,4.3 µM,2.19,9.4 µM
CCCCCCCCCCCCOC(C)C1=C(C)c2cc3nc(c4c5[nH]c(cc6[nH]c(cc1n2)c(C)c6CC)c(C)c5C(=O)N(CCCCCCCCCCCC)C4=O)[C@@H](CCC(=O)OC)[C@@H]3C (stereo not given in full),,,2.7 µM,1.87,5.04 µM
CCCCCCN1C(=O)c2c3nc(cc4nc(cc5[nH]c(cc6[nH]c2c(c6C)C1=O)c(CC)c5C)C(C(C)OC)=C4C)[C@@H](C)[C@@H]3CCC(=O)OC (stereo not given in full),,7.82,4.5 µM,2.24,10.1 µM

# More lines, main results first:
logP [1],logP ([1]; read-out: logP),SMILES,Skin uptake (Mus musculus [2]),Ratio [3],Tumor uptake (Mus musculus [4])
10.88,,CCCCCCCCCCCCN1C(=O)c2c3nc(cc4nc(cc5[nH]c(cc6[nH]c2c(c6C)C1=O)c(CC)c5C)C(C(C)OC)=C4C)[C@@H](C)[C@@H]3CCC(=O)OC (stereo not given in full),5.8 µM,2.67,15.48 µM
,7.67,CCCCCCOC(C)C1=C(C)c2cc3nc(c4c5[nH]c(cc6[nH]c(cc1n2)c(C)c6CC)c(C)c5C(=O)N(C)C4=O)[C@@H](CCC(=O)OC)[C@@H]3C (stereo not given in full),1.78 µM,3.61,6.42 µM
10.83,,CCCCCCCCCCN1C(=O)c2c3nc(cc4nc(cc5[nH]c(cc6[nH]c2c(c6C)C1=O)c(CC)c5C)C(C(C)OCCC)=C4C)[C@@H](C)[C@@H]3CCC(=O)OC (stereo not given in full),6.09 µM,1.89,11.5 µM
,8.79,CCCCCCOC(C)C1=C(C)c2cc3nc(c4c5[nH]c(cc6[nH]c(cc1n2)c(C)c6CC)c(C)c5C(=O)N(CCC)C4=O)[C@@H](CCC(=O)OC)[C@@H]3C (stereo not given in full),1.48 µM,3.34,4.95 µM
10.32,,CCCCCCOC(C)C1=C(C)c2cc3nc(c4c5[nH]c(cc6[nH]c(cc1n2)c(C)c6CC)c(C)c5C(=O)N(CCCCCC)C4=O)[C@@H](CCC(=O)OC)[C@@H]3C (stereo not given in full),2.3 µM,3.17,7.3 µM
11.85,,CCCCCCCCCOC(C)C1=C(C)c2cc3nc(c4c5[nH]c(cc6[nH]c(cc1n2)c(C)c6CC)c(C)c5C(=O)N(CCCCCC)C4=O)[C@@H](CCC(=O)OC)[C@@H]3C (stereo not given in full),3.54 µM,3.02,10.7 µM
10.83,,CCCCCCCN1C(=O)c2c3nc(cc4nc(cc5[nH]c(cc6[nH]c2c(c6C)C1=O)c(CC)c5C)C(C(C)OCCCCCC)=C4C)[C@@H](C)[C@@H]3CCC(=O)OC (stereo not given in full),2.95 µM,2.73,8.04 µM
,7.26,CCCOC(C)C1=C(C)c2cc3nc(c4c5[nH]c(cc6[nH]c(cc1n2)c(C)c6CC)c(C)c5C(=O)N(CCC)C4=O)[C@@H](CCC(=O)OC)[C@@H]3C (stereo not given in full),4.8 µM,2.19,10.5 µM
,8.79,CCCCCCN1C(=O)c2c3nc(cc4nc(cc5[nH]c(cc6[nH]c2c(c6C)C1=O)c(CC)c5C)C(C(C)OCCC)=C4C)[C@@H](C)[C@@H]3CCC(=O)OC (stereo not given in full),6.29 µM,2.19,13.8 µM
,5.32,CCc1c(C)c2cc3[nH]c(cc4nc(c5c6nc(cc1[nH]2)C(C)=C6C(=O)N(C)C5=O)[C@@H](CCC(=O)OC)[C@@H]4C)c(C)c3C(C)OC (stereo not given in full),0.1 µM,2.87,0.3 µM
10.73,,CCCCCCCCCCCCOC(C)C1=C(C)c2cc3nc(c4c5[nH]c(cc6[nH]c(cc1n2)c(C)c6CC)c(C)c5C(=O)N(C)C4=O)[C@@H](CCC(=O)OC)[C@@H]3C (stereo not given in full),1.74 µM,3.57,6.21 µM
